Data taken from ChEMBL document CHEMBL4428067, “Drug Discovery against Psoriasis: Identification of a New Potent FMS-like Tyrosine Kinase 3 (FLT3) Inhibitor, 1-(4-((1H-Pyrazolo[3,4-d]pyrimidin-4-yl)oxy)-3-fluorophenyl)-3-(5-(tert-butyl)isoxazol-3-yl)urea, That Showed Potent Activity in a Psoriatic Animal Model” (J Med Chem, 2016).
The source made the active and inactive calls. The rule behind the calls is not given here.

Legend:
Mus musculus [1] = species: Mus musculus; test: Antipsoriatic activity in K14-VEGF transgenic mouse model of psoriasis assessed as decrease in STAT3 phosphorylation in psoriatic lesion at 0.05% applied tropically over lesion for continuous 29 days by immunohistochemical analysis relative to vehicle control; format: functional; parameters: scale not given: the % may be the effect or the level left
Procedure, shortened: (§1)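 K14-VEGF mice were treated topically with 0.05% cream or vehicle for 29 days, n=3 per group. Ear skin was paraffin-embedded, cut into 4-µm sections and immunostained. Staining was quantified in 5 random fields, reported as mean ± SD.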

[2] = target: T1, Receptor-type tyrosine-protein kinase FLT3 (Homo sapiens, UniProt P36888); test: Inhibition of recombinant human N-terminal GST-tagged FLT3 (564 to end residues) expressed by baculovirus in Sf21 insect cells measured after 10 mins in presence of [gamma-33P]ATP by scintillation counter method
T1 sequence (P36888 whole entry): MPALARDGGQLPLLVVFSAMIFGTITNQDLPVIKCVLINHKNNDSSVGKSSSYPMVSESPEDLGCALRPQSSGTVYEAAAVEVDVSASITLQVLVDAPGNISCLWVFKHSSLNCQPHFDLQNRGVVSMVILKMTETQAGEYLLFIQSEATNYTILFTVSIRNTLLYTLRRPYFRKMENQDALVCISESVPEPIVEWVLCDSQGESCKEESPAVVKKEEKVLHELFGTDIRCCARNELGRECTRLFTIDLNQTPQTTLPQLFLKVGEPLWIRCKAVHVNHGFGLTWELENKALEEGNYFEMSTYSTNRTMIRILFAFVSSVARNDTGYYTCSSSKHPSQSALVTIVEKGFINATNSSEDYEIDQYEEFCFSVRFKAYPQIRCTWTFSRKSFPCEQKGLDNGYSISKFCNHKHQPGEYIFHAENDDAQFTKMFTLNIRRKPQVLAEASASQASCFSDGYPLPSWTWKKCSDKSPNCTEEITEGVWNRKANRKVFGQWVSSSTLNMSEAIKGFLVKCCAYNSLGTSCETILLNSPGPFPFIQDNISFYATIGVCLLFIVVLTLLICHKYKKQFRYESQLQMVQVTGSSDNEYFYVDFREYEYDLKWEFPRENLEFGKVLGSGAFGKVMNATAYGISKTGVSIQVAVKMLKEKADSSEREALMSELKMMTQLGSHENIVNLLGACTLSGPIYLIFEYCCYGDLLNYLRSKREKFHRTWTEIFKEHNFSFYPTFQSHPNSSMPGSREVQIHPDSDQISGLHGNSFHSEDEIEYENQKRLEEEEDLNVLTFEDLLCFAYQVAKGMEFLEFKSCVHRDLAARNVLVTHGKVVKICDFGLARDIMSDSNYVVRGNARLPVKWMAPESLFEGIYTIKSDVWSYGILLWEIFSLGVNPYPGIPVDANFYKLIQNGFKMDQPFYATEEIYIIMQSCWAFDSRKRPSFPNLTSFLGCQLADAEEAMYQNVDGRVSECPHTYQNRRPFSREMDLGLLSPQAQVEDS

Mus musculus [3] = species: Mus musculus; test: Antipsoriatic activity in K14-VEGF transgenic mouse model of psoriasis assessed as decrease in Th17 cell formation in lymph node at 0.05% applied tropically over lesion for 29 days by flow cytometric analysis relative to vehicle-treated control; format: functional, organism-based
Procedure, shortened: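 K14-VEGF mice were treated topically for 29 days with 0.05% cream or vehicle. Lymph node cells were surface-stained with anti-CD4 PE, then fixed and permeabilised. They were stained with FITC anti-IL-17 and analysed by flow cytometry, three mice, mean ± SD.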

Mus musculus [4] = species: Mus musculus; test: Antipsoriatic activity in K14-VEGF transgenic mouse model of psoriasis assessed as decrease in CD54 expression in psoriatic lesion at 0.05% applied tropically over lesion for continuous 29 days by immunohistochemical analysis relative to vehicle control; format: functional; parameters: scale not given: the % may be the effect or the level left; procedure, shortened: as §1

## CC(C)(C)c1cc(NC(=O)Nc2ccc(Oc3ncnc4[nH]ncc34)c(F)c2)no1
Mus musculus [1]
  Activity: 64%
[2]
  IC50: 5 nM
Mus musculus [3]
  Activity: Active
Mus musculus [4]
  Activity: 87%
